Consider 76 sequences from the array DNA melting data of Ke et al. (doi:10.1101/2024.01.08.574731).

Data set [1] is described as follows: folding enthalpy; higher = less favourable; fluorescence melt of hairpins on a sequencing array, two-state fit. Particulars: sodium 0.088 M. Summed up:
(§1)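 With Cy3 and quencher oligos annealed, library hairpins on a sequenced MiSeq flow cell were imaged for Cy3 fluorescence in 50 mM Na-HEPES pH 8.0, 25 mM NaCl, in 2.5 °C steps up to 60 °C. Melting temperature and folding enthalpy were derived from bootstrapped two-state fits of signals normalised to pre-quench Cy3 and to control constructs. Four replicates were combined by inverse variance, with fitted temperatures raised by 9.35 °C to match UV melts.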

The nature of data set [2]: melting temperature; fluorescence melt of hairpins on a sequencing array, two-state fit, raised by 9.35 °C to match UV melts. Particulars: sodium 0.088 M. Summed up:
as §1

GATCACAGGGTGATC ((((((...)))))): the folding enthalpy in data set [1] is -36.8 kcal/mol. Moreover, the Tm in data set [2] amounted to 61.2 °C.
On the same counts, the results for GATCACATACGTGATC ((((((....)))))) are -41.2 kcal/mol and 57.4 °C.
In the same order, the values of GATCACATCGGTGATC ((((((....)))))) are -39.6 kcal/mol and 57 °C.
On the same counts, the results for GATCACATCGTGATC ((((((...)))))) are -41 kcal/mol and 58.3 °C.
For the sequence GATCACCAAAGTGATC ((((((....)))))), the folding enthalpy in data set [1] was -50.8 kcal/mol. For the same sequence, the Tm in data set [2] was determined as 55.2 °C.
In the same order, the values of GATCACCAATGTGATC ((((((....)))))) are -35.3 kcal/mol and 54.1 °C.
In the same order, the values of GATCACCACGGTGATC ((((((....)))))) are -41.4 kcal/mol and 62.9 °C.
In the same order, the values of GATCACCAGAGTGATC ((((((....)))))) are -40 kcal/mol and 57.2 °C.
On to GATCACCAGGTGATC ((((((...)))))), for which the folding enthalpy in data set [1] was -26.5 kcal/mol. Also, in data set [2], the Tm turned out to be 54.8 °C.
In the same order, the values of GATCACCAGTGTGATC ((((((....)))))) are -47.5 kcal/mol and 53.3 °C.
With GATCACCATGGTGATC ((((((....)))))), in data set [1], the folding enthalpy was -43.6 kcal/mol. Moreover, the Tm in data set [2] is 63.8 °C.
On the same counts, the results for GATCACCCCGGTGATC ((((((....)))))) are -36.8 kcal/mol and 59.8 °C.
On the same counts, the results for GATCACCCGGTGATC ((((((...)))))) are -44.2 kcal/mol and 56.3 °C.
In the same order, the values of GATCACCCGTGTGATC ((((((....)))))) are -47.7 kcal/mol and 55.5 °C.
For the sequence GATCACCGAAGTGATC ((((((....)))))), the folding enthalpy in data set [1] is -38.1 kcal/mol. For the same sequence, the Tm in data set [2] amounted to 55.8 °C.
In the same order, the values of GATCACCGCCGTGATC ((((((....)))))) are -48.4 kcal/mol and 54.4 °C.
As to GATCACCGGTGTGATC ((((((....)))))), in data set [1], the folding enthalpy is -38 kcal/mol. The Tm in data set [2] was found to be 54.8 °C.
On the same counts, the results for GATCACCGTGGTGATC ((((((....)))))) are -29.5 kcal/mol and 66.3 °C.
On the same counts, the results for GATCACCGTGTGATC ((((((...)))))) are -42.3 kcal/mol and 58.3 °C.
On the same counts, the results for GATCACCTCGTGATC ((((((...)))))) are -38.2 kcal/mol and 59.3 °C.
As to GATCACCTGCGTGATC ((((((....)))))), the folding enthalpy in data set [1] is -48.3 kcal/mol. Moreover, the Tm in data set [2] stood at 54.9 °C.
On the same counts, the results for GATCACCTGGGTGATC ((((((....)))))) are -47.5 kcal/mol and 62.6 °C.
With GATCACCTGTGTGATC ((((((....)))))), in data set [1], the folding enthalpy was -37.8 kcal/mol. Besides, the Tm in data set [2] is 57 °C.
In the same order, the values of GATCACCTTGGTGATC ((((((....)))))) are -37.2 kcal/mol and 67 °C.
On the same counts, the results for GATCACGAAAGTGGAATC ((((((....)))..))) are -10.3 kcal/mol and 32.1 °C.
In the case of GATCACGAAAGTGGCATC ((((((....)))..))), the folding enthalpy in data set [1] was -12.3 kcal/mol. In addition, in data set [2], the Tm came to 30.3 °C.
On the same counts, the results for GATCACGAAAGTGGTATC ((((((....)))..))) are -13.5 kcal/mol and 34.1 °C.
On the same counts, the results for GATCACGAAAGTGTATC ((((((....))).))) are -20.6 kcal/mol and 44 °C.
With GATCACGAAAGTGTCATC ((((((....)))..))), the folding enthalpy in data set [1] was -13.8 kcal/mol. For the same sequence, the Tm in data set [2] was 31.5 °C.
On the same counts, the results for GATCACGACGTGATC ((((((...)))))) are -30.6 kcal/mol and 64.6 °C.
Regarding GATCACGATGTGATC ((((((...)))))), in data set [1], the folding enthalpy is -30.8 kcal/mol. The Tm in data set [2] stood at 58.5 °C.
On the same counts, the results for GATCACGCGTGTGATC ((((((....)))))) are -38.7 kcal/mol and 56.5 °C.
In the same order, the values of GATCACGCTTGTGATC ((((((....)))))) are -38 kcal/mol and 57.7 °C.
Take GATCACGGACGTGATC ((((((....)))))): the folding enthalpy in data set [1] is -37.7 kcal/mol. The Tm in data set [2] turned out to be 67.2 °C.
On the same counts, the results for GATCACGGAGGTGATC ((((((....)))))) are -37.9 kcal/mol and 64.3 °C.
In the same order, the values of GATCACGGCGTGATC ((((((...)))))) are -38 kcal/mol and 61.3 °C.
Regarding GATCACGGCTGTGATC ((((((....)))))), the folding enthalpy in data set [1] was -44.5 kcal/mol. Further, the Tm in data set [2] amounted to 62.3 °C.
For the sequence GATCACGGGCGTGATC ((((((....)))))), in data set [1], the folding enthalpy is -40.4 kcal/mol. Also, the Tm in data set [2] is 57.8 °C.
In the same order, the values of GATCACGGGGGTGATC ((((((....)))))) are -36.7 kcal/mol and 56.8 °C.
Regarding GATCACGTCTGTGATC ((((((....)))))), the folding enthalpy in data set [1] was -37.7 kcal/mol. In data set [2], the Tm is 59.5 °C.
Consider GATCACGTTCGTGATC ((((((....)))))), for which the folding enthalpy in data set [1] is -39.4 kcal/mol. Further, in data set [2], the Tm turned out to be 62.6 °C.
In the same order, the values of GATCACTACAGTGATC ((((((....)))))) are -40.5 kcal/mol and 60.6 °C.
On the same counts, the results for GATCACTACCGTGATC ((((((....)))))) are -41.2 kcal/mol and 55.3 °C.
In the same order, the values of GATCACTAGTGTGATC ((((((....)))))) are -37.6 kcal/mol and 55.1 °C.
As to GATCACTATGTGATC ((((((...)))))), the folding enthalpy in data set [1] is -38.8 kcal/mol. Besides, in data set [2], the Tm was 61.1 °C.
In the same order, the values of GATCACTCCGTGATC ((((((...)))))) are -44 kcal/mol and 59.2 °C.
On the same counts, the results for GATCACTCGTGTGATC ((((((....)))))) are -37.1 kcal/mol and 57.1 °C.
On the same counts, the results for GATCACTGAGTGATC ((((((...)))))) are -40.1 kcal/mol and 55.2 °C.
Take GATCACTGCGGTGATC ((((((....)))))): the folding enthalpy in data set [1] was -38 kcal/mol. The Tm in data set [2] is 61.9 °C.
On the same counts, the results for GATCACTGTGGTGATC ((((((....)))))) are -45.6 kcal/mol and 59.4 °C.
In the same order, the values of GATCACTTGGTGATC ((((((...)))))) are -37.5 kcal/mol and 59.1 °C.
Take GATCACTTTCGTGATC ((((((....)))))): the folding enthalpy in data set [1] was -36.8 kcal/mol. The Tm in data set [2] worked out at 56.4 °C.
In the same order, the values of GATCAGAAACCTGATC ((((((....)))))) are -36.9 kcal/mol and 44.1 °C.
On the same counts, the results for GATCAGAAATGATC (((((....))))) are -22.5 kcal/mol and 41.1 °C.
In the same order, the values of GATCAGAACCCTGATC ((((((....)))))) are -39.8 kcal/mol and 47 °C.
As for GATCAGAACTCTGATC ((((((....)))))), the folding enthalpy in data set [1] was -37.6 kcal/mol. Moreover, in data set [2], the Tm worked out at 48.4 °C.
In the same order, the values of GATCAGAATCTGATC ((((((...)))))) are -31.4 kcal/mol and 45.4 °C.
On to GATCAGAATGCTGATC ((((((....)))))), for which the folding enthalpy in data set [1] was -28.1 kcal/mol. In data set [2], the Tm was 47 °C.
On the same counts, the results for GATCAGACCGCTGATC ((((((....)))))) are -28.5 kcal/mol and 47.8 °C.
In the same order, the values of GATCAGACGGCTGATC ((((((....)))))) are -52.4 kcal/mol and 51.7 °C.
On the same counts, the results for GATCAGAGACTGATC ((((((...)))))) are -31.4 kcal/mol and 48 °C.
As to GATCAGAGATCTGATC ((((((....)))))), the folding enthalpy in data set [1] was -24.3 kcal/mol. The Tm in data set [2] was 50.1 °C.
In the same order, the values of GATCAGAGGACTGATC ((((((....)))))) are -32.8 kcal/mol and 46.9 °C.
As for GATCAGAGGTCTGATC ((((((....)))))), the folding enthalpy in data set [1] is -30.6 kcal/mol. Further, in data set [2], the Tm is 49.5 °C.
In the case of GATCAGAGTACTGATC ((((((....)))))), the folding enthalpy in data set [1] was -37.4 kcal/mol. Besides, in data set [2], the Tm was determined as 49 °C.
In the case of GATCAGAGTCCTGATC ((((((....)))))), the folding enthalpy in data set [1] was -38.2 kcal/mol. Moreover, in data set [2], the Tm was determined as 47.6 °C.
On the same counts, the results for GATCAGATGCTGATC ((((((...)))))) are -30.6 kcal/mol and 49.4 °C.
On to GATCAGCAACTGATC ((((((...)))))), for which the folding enthalpy in data set [1] was -33.8 kcal/mol. Also, in data set [2], the Tm came to 45.6 °C.
On the same counts, the results for GATCAGCAATCTGATC ((((((....)))))) are -32.5 kcal/mol and 47.2 °C.
Take GATCAGCACCCTGATC ((((((....)))))): in data set [1], the folding enthalpy was -33.1 kcal/mol. Moreover, the Tm in data set [2] is 48.7 °C.
On the same counts, the results for GATCAGCAGACTGATC ((((((....)))))) are -42.5 kcal/mol and 50.3 °C.
On the same counts, the results for GATCAGCATGCTGATC ((((((....)))))) are -47.5 kcal/mol and 60.8 °C.
In the same order, the values of GATCAGCATTCTGATC ((((((....)))))) are -39 kcal/mol and 48.8 °C.
Consider GATCAGCCCGCTGATC ((((((....)))))), for which the folding enthalpy in data set [1] is -47.1 kcal/mol. Further, the Tm in data set [2] was 58.3 °C.
GATCAGCCTACTGATC ((((((....)))))): the folding enthalpy in data set [1] is -35.2 kcal/mol. Also, in data set [2], the Tm was 49.9 °C.
In the same order, the values of GATCAGCCTCCTGATC ((((((....)))))) are -34.4 kcal/mol and 49.1 °C.
